A selection: hits, their analogues and other compounds. The true share with any hit is near 3.8%.
RGS4 act: potentiators or activators of RGS4 | HEK293 M3R/inducible RGS4, carbachol calcium flux Fluo4; hits give low values | B-score at 10 µM | 310,000 tested, 0.92% active | AID 463111;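 active = B-score of the integrated calcium signal more than 4 SD below the library mean, with starting fluorescence not abnormally high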;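 also: negative B-score means reduced calcium response which marks RGS4 activation or potentiation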
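Detection: kinetic calcium fluorescence imaging with Fluo4-AM dye, 2 µM / Material: HEK293 cells with stable M3R and inducible RGS4 / Schedule: recording 10 s baseline at 1 Hz, 100 s post-agonist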
MrgX1 PAM: allosterically activates human MrgX1 receptor signaling | AID 588675 | B-score at 10 µM | Q96LB2 | 310,000 tested, 0.63% active | MrgX1-HEK293, Fluo-4 calcium flux, FDSS; hits give high values;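 active = plate-corrected calcium response at least 3 library SD above typical, normal starting fluorescence, not activating the receptor alone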;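 also: compound read alongside a low EC10 to EC30 dose of BAM8-22 agonist; peak minus trough fluorescence over baseline measured at the second addition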
Target sequence (Q96LB2 whole entry, looked up): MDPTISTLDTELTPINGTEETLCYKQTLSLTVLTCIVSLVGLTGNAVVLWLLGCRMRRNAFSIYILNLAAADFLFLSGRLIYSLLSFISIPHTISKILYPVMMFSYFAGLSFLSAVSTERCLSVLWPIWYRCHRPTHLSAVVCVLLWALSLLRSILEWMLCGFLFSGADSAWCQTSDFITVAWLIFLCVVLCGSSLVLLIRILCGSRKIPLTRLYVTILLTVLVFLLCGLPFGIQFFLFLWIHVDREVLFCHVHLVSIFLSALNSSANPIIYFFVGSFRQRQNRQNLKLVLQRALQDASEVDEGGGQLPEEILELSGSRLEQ
MrgX1 ag: human MrgX1 receptor agonism, primary screen; 310,000 tested, 0.44% active; MrgX1-HEK293 cells, Fluo-4 calcium fluorescence, agonist mode; hits give high values; B-score at 10 µM; Q96LB2; AID 588627;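 active = calcium response B-score plate-corrected fluorescence ratio at least 3 library SD, with starting fluorescence B-score inside 5 SD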
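System: HEK293 cells stably expressing human MrgX1 receptor; Dosing: test compound in the initial addition of three; Schedule: overnight plating, then 30 min 37 °C plus 30 min room-temperature dye loading; Detection: kinetic calcium dye fluorescence, Fluo-4 NW; Controls: per-plate positive and negative controls for Z′ factor.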
Hep lipid drop: hepatic lipid droplet formation modulation; AML12 mouse hepatocytes, oleate lipid droplets, BODIPY imaging; inhibition, % at 6.5 µM; 240,000 tested, 0.4% active; AID 1656;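 active = lipid droplet intensity inhibited by at least 50%, with more than 500 cells counted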
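System: AML12 hepatocytes (mouse). Probe or stimulus: oleic acid at 100 µM to induce lipid droplet formation. Times: overnight treatment with compound plus oleate. Detection: Image-based BODIPY and DAPI two-channel analysis. Evaluation: percent inhibition of filter-corrected integrated lipid droplet intensity per well.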
MrgX1 antag: human MrgX1 receptor antagonism, primary screen | B-score at 10 µM | MRGX1-HEK293 calcium flux, Fluo-4, BAM8-22 antagonism; hits give low values | AID 588676 | 310,000 tested, 1.3% active;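 active = calcium-response B-score plate-corrected more than 3 library SD below zero, starting fluorescence within 5 deviations, no agonist response on first addition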;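 also: peak minus trough fluorescence over baseline after final BAM8-22 challenge near maximal dose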
RGS4 inh: human RGS4 inhibition; P49798; HEK293 M3R/RGS4 inducible, Fluo-4 calcium flux; hits give high values; triggered by carbachol at its EC20; B-score at 10 µM; 310,000 tested, 0.45% active; AID 463165;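 active = B-score, a plate-corrected calcium signal, over three deviations above library mean, with baseline fluorescence within five deviations of library mean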;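 also: RGS4 expression induced by doxycycline in cells with stable M3 receptor; B-score is computed from the integrated fluorescence ratio over baseline after carbachol; higher B-score means a larger calcium signal and so more RGS4 inhibition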
Target sequence (P49798 whole entry, looked up): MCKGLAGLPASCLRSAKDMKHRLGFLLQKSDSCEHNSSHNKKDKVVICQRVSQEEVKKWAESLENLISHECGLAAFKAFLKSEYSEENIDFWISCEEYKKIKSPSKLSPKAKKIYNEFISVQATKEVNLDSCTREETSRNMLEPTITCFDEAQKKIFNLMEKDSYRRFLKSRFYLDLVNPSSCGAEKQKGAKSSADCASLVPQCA
Each line names hits and unclear results; the compound was inactive in the other large screens.

O=C1/C(=C/c2cccc([N+](=O)[O-])c2)CCc2ccccc21	MrgX1 antag -5.8
CCCC[n+]1c2ccccc2cc2ccccc21	MrgX1 ag 32
CC(C)(C)c1ccc(-n2ncc3c2CCCC3NC(=O)c2ccncc2)cc1 (configuration not stated)	RGS4 act -8.9
Cc1ccc(S(=O)(=O)NCCc2ccccc2)cc1	none
Cc1ccc(C(=O)c2oc3ccccc3c2NC(=O)c2cc(-c3cc(C)ccc3O)n[nH]2)cc1	MrgX1 antag -5.2
CC1=CSC2=NC(=O)/C(=C\c3cccn3-c3ccccc3)C(=N)N12	MrgX1 PAM 8.76
O=C1/C(=C/C=C/c2ccccc2)Oc2c1ccc(O)c2CN1CCN(CCO)CC1	MrgX1 antag -5.7
CCCn1c(SCC(=O)N2N=C3/C(=C/c4ccc(OC)cc4)CCCC3C2c2ccc(OC)cc2)n[nH]c1=O (configuration not stated)	MrgX1 antag -5.1
CN(C)CCCN(C(=O)c1ccc(C(=O)c2ccccc2)cc1)c1nc2cc3c(cc2s1)OCCO3	RGS4 act -8.8
COc1ccccc1N1CCN(S(=O)(=O)c2ccc3c(c2)n(C)c(=O)n3C)CC1	none
Cc1nn(-c2ccccc2)c(Cl)c1/C=C1\SC(=S)NC1=O	MrgX1 antag -4.9
O=C(NNC(=O)c1ccncc1)NC1CCCCC1	none
CCN(c1ccccc1)S(=O)(=O)c1ccc(Cl)c(C(=O)OCC(=O)c2[nH]c(C)c(C(C)=O)c2C)c1	RGS4 act -7.2
Cc1cc(C(=O)N[C@H](c2ccccc2)[C@@]2(C)C[C@@H]2[C@@H](C)C(=O)Nc2ccc3ccccc3c2)no1	none
c1cnc(N2CC[N+]3(CCCC3)CC2)nc1	RGS4 act -7.7 (no result: Hep lipid drop)
Cc1nnc(SCc2ccc([N+](=O)[O-])cc2)o1	none
CC(C)Cc1ccccc1O	none
Cc1nc(-c2ccc(S(=O)(=O)Nc3ccc(Br)cc3Cl)s2)cs1	none
CC(C)NC(=O)c1cnc(Sc2ncc(C(F)(F)F)cc2Cl)n1C	RGS4 act -7.6
O=C(Nc1cccnc1)c1cccc(S(=O)(=O)N2CCc3ccccc32)c1	none

Screening results (PubChem BioAssay)
